Source: ChEMBL document CHEMBL1130044, “Design, synthesis, and evaluation of tetrahydropyrimidinones as an example of a general approach to nonpeptide HIV protease inhibitors” (J Med Chem, 1997)

Legend:
[1] = system: MT2; assay: Concentration required to reduce HIV viral RNA concentration by 90% in MT-2 cells infected with HIV-1RF was determined; conditions: Homo sapiens
[2] = system: Human immunodeficiency virus type 1 (RF/HAT ISOLATE); assay: Reduction in HIV viral RNA concentration by 90% in MT-2 cells infected with HIV-1RF.; assay type: functional; conditions: Human immunodeficiency virus 1, RF, MT2
Outline: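 MT-2 cells infected with HIV-1RF; viral RNA transcript accumulation measured 3 days post-infection; value is the compound concentration lowering viral RNA by 90% from the reference level.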

[3] = biological target: Human immunodeficiency virus type 1 protease (Human immunodeficiency virus 1, UniProt Q72874); assay: Binding affinity against HIV protease
Outline: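 HIV protease inhibition measured as cleavage of a fluorescent substrate, with the cleavage products quantified by HPLC. Ki values were derived from this assay.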

IC90 [1] [nM]	Compound	IC90 [2] [nM]	Ki [3] [nM]
80000	O=C1N(Cc2ccccc2)[C@@H](Cc2ccccc2)C(O)[C@H](Cc2ccccc2)N1Cc1ccccc1		
	NC(=O)c1cccc(CN2C(=O)N(Cc3cccc(C(N)=O)c3)[C@H](Cc3ccccc3)[C@H](O)[C@H]2CCc2ccccc2)c1	35	0.088
	N=C(NO)c1cccc(CN2C(=O)N(Cc3cccc(/C(N)=N/O)c3)[C@H](CCc3ccccc3)[C@@H](O)[C@H]2Cc2ccccc2)c1	49	
	CNc1cccc(CN2C(=O)N(Cc3cccc(NC)c3)[C@H](Cc3ccccc3)[C@H](O)[C@H]2CCc2ccccc2)c1	328	4.9
	O=C1N(Cc2cccc(CO)c2)[C@H](CCc2ccccc2)[C@@H](O)[C@@H](Cc2ccccc2)N1Cc1cccc(CO)c1	109	0.49
	Nc1cc(CN2C(=O)N(Cc3ccc(F)c(N)c3)[C@H](Cc3ccccc3)[C@H](O)[C@H]2CCc2ccccc2)ccc1F	36	0.25
	O=C1N(Cc2cccc(O)c2)[C@H](CCc2ccccc2)[C@@H](O)[C@@H](Cc2ccccc2)N1Cc1cccc(O)c1	115	0.3
	NC(=O)c1cc(CN2C(=O)N(Cc3ccc(F)c(C(N)=O)c3)[C@H](Cc3ccccc3)[C@H](O)[C@H]2CCc2ccccc2)ccc1F	490	1.4
260	O=C1N(Cc2ccc3ccccc3c2)C(Cc2ccccc2)P(=O)(O)C(Cc2ccccc2)N1Cc1ccc2ccccc2c1 (stereo unspecified)		
	N#Cc1cccc(CN2C(=O)N(Cc3cccc(C#N)c3)[C@@H](Cc3ccccc3)[C@@H](O)[C@@H]2CCc2ccccc2)c1	> 5000	8000
	COC(=O)c1ccc(CN2C(=O)N(Cc3ccc(C(=O)OC)cc3)[C@H](Cc3ccccc3)[C@H](O)[C@H]2CCc2ccccc2)cc1	> 5000	1970
	NC(=O)c1cccc(CN2C(=O)N(Cc3cccc(C(N)=O)c3)[C@@H](Cc3ccccc3)[C@@H](O)[C@@H]2CCc2ccccc2)c1	> 5000	4800
	COC(=O)c1cccc(CN2C(=O)C(=O)N(Cc3cccc(C(=O)OC)c3)[C@H](Cc3ccccc3)[C@H](O)[C@H]2CCc2ccccc2)c1		40
	COC(=O)c1cccc(CN2C(=O)N(Cc3cccc(C(=O)OC)c3)[C@H](Cc3ccccc3)[C@H](O)[C@H]2CCc2ccccc2)c1	> 5000	
	N=C(NO)c1cccc(CN2C(=O)N(Cc3cccc(/C(N)=N\O)c3)[C@@H](CCc3ccccc3)[C@H](O)[C@@H]2Cc2ccccc2)c1	> 5000	
	O=C1N(Cc2ccc(CO)cc2)[C@H](CCc2ccccc2)[C@@H](O)[C@@H](Cc2ccccc2)N1Cc1ccc(CO)cc1	3600	2.5
	O=C1N[C@H](CCc2ccccc2)[C@@H](O)[C@@H](Cc2ccccc2)N1	> 5000	
	O=C1N(CC2CC2)[C@H](CCc2ccccc2)[C@@H](O)[C@@H](Cc2ccccc2)N1CC1CC1	5200	3.8
	Nc1cccc(CN2C(=O)N(Cc3cccc(N)c3)[C@H](Cc3ccccc3)[C@H](O)[C@H]2CCc2ccccc2)c1	365	1.7
	O=C1N(Cc2cccc(O)c2)[C@H](Cc2ccccc2)C(O)[C@@H](Cc2ccccc2)N1Cc1cccc(O)c1		33
	N#Cc1cccc(CN2C(=O)N(Cc3cccc(C#N)c3)[C@H](Cc3ccccc3)[C@H](O)[C@H]2CCc2ccccc2)c1	1600	11
	Nc1ccc(CN2C(=O)N(Cc3ccc(N)c(F)c3)[C@H](Cc3ccccc3)[C@H](O)[C@H]2CCc2ccccc2)cc1F	540	8
	O=C1N(Cc2ccccc2)[C@H](CCc2ccccc2)[C@@H](O)[C@@H](Cc2ccccc2)N1Cc1ccccc1	2800	15
	COC(=O)c1cccc(CN2C(=O)N(Cc3cccc(C(=O)OC)c3)[C@@H](Cc3ccccc3)[C@@H](O)[C@@H]2CCc2ccccc2)c1	> 5000	
	O=C1N(Cc2cccc(CO)c2)[C@@H](CCc2ccccc2)[C@H](O)[C@H](Cc2ccccc2)N1Cc1cccc(CO)c1	> 5000	550
